# Measured values from PMC3619423 (Experimental eye research, 2013).
# “Also recorded” adds a separate entry of the source. No end group written: not given here.
# Assays:
# [1] = tested on: bovine lens protease-rich fraction; assay: Hydrolysis of MCA-62-70 substrate by lens protease in the presence of inhibitors; assay type: biochemical; settings: for inhibition of MCA-62-70 hydrolysis: pre-incubated 30 min at 37 °C
# [2] = tested on: Arg-MCA hydrolyzing activity (aminopeptidase activity); assay: Arg-MCA hydrolysis; assay type: biochemical, bovine
# protease-rich human = settings: 37 °C, up to 5 h
# [3] = tested on: bovine lens extracts (outer cortical, inner cortical, nuclear); assay: MCA-62-70 hydrolytic activity in regions of bovine lens; assay type: biochemical; settings: 1 mg protein extract, 37 °C
# How it was run: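 Decapsulated bovine lenses stirred at 4 °C in 50 mM sodium phosphate, 150 mM NaCl, pH 7.2, dissolving outer cortex (about a third of wet weight), then inner cortex (about a third); remaining nucleus homogenised. Each fraction centrifuged 30,000 × g, 30 min; supernatant (1 mg protein) incubated with 25 μg MCA-62-70, 2 h, 37 °C; fluorescence read before and after (ex 326, em 398 nm).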
# [4] = tested on: human lens extracts (cortical, nuclear); assay: MCA-62-70 hydrolytic activity in human lenses of different age; assay type: biochemical; settings: for total protease activity (MCA-62-70 hydrolyzed): water-soluble proteins
# How it was run: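 Cortical and nuclear regions of frozen young, middle-aged and old human lenses separated by dissection; water-soluble extracts (1 mg protein) incubated with 25 μg MCA-62-70 substrate, 2 h, 37 °C. Fluorescence read before and after (ex 326, em 398 nm). Amount hydrolysed taken from a standard curve of trypsin-digested substrate; average ± SE of four independent experiments; one-way ANOVA with Tukey's test.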
# [5] = tested on: peptidase-rich fraction of bovine lens extract
# [6] = bovine, 37 °C
# [7] = bovine lens extract containing 5 mg protein; settings: 37 °C, up to 16 h
compound,measurement,setting,value
"O=c1oc(Cl)c(Cl)c2ccccc12 [3,4-DCI]",inhibition of MCA-62-70 hydrolysis,[1]; 500 μM,up to 85%
"CC(C)C[C@H](NC(=O)[C@@H](O)[C@H](N)Cc1ccccc1)C(=O)O [Bestatin, reference compound]",inhibition of Arg-MCA hydrolyzing activity (aminopeptidase activity),[2]; protease preparation treated with bestatin,complete inhibition
"O=C(O)CN(CCN(CC(=O)O)CC(=O)O)CC(=O)O [EDTA, ethylene diamine tetraacetic acid]",inhibition of MCA-62-70 hydrolysis,[1]; concentration not given,50%
"O=C(O)CN(CCOCCOCCN(CC(=O)O)CC(=O)O)CC(=O)O [EGTA, ethylene glycol tetraacetic acid]",inhibition of MCA-62-70 hydrolysis,[1]; concentration not given,50%
NC(=O)CI [Iodoacetamide],Relative activity (%),[1],97%
MCA-SEVRSDRD[Lys(Dnp)]RR-NH2,fragment found,protease-rich human,"MCA-62-68 (MCA-SEVRSDR); also recorded: MCA-62-65 (MCA-SEVR); also recorded: MCA-62-66 (MCA-SEVRS), major"
MCA-SEVRSDRD[Lys(Dnp)]RR-NH2 [MCA-62-70],enzymatic activity (MCA-62-70 hydrolysis),[3]; bovine lens inner cortex,0.10 ± 0.01 nmoles/hr/mg protein
same,enzymatic activity (MCA-62-70 hydrolysis),[3]; bovine lens nuclear region,0.04 ± 0.003 nmoles/hr/mg protein
same,enzymatic activity (MCA-62-70 hydrolysis),[3]; bovine lens outer cortical region,0.58 ± 0.04 nmoles/hr/mg protein
same,share of total lens enzymatic activity in the cortical region,"[4]; human lens cortical region, all age groups",~90%
same,total protease activity (MCA-62-70 hydrolyzed),[4]; middle-aged (40 ± 2 years) human lenses,7.26 ± 0.83 n moles/h
same,total protease activity (MCA-62-70 hydrolyzed),[4]; older (60 ± 2 years) human lenses,5.49 ± 0.29 nmol/h
same,total protease activity (MCA-62-70 hydrolyzed),[4]; young (20 ± 2 years) human lenses,8.84 ± 0.96 nmol/h
"RPPGFSPFR [bradykinin, Bradykinin]",hydrolysis after 2 h,[5],complete hydrolysis
same,slowing of hydrolysis rate versus peptide incubated alone,[5],40%
SDRDKFVIFLDVKHF,not cleaved,[6],αA-66-80 was not hydrolyzed
Succinyl-DVKHFSPEDK-Biotin,fragment found,[7],"αA-76-78; also recorded: αA-76-80; also recorded: αA-76-82, major"
Succinyl-ISEVRSDRDK-Biotin,fragment found,[7],αA-61-65; also recorded: αA-61-66
"α-crystallin: bovine lens α-crystallin, molecular chaperone protein added to the peptidase incubations",increase of Arg-MCA hydrolysis by peptidase-rich bovine lens fraction,"[2]; addition of 12.5 nmoles α-crystallin, data not shown",~4 fold
